Test results taken from ChEMBL document CHEMBL1255341, “Effect of ketoconazole on the pharmacokinetics of maribavir in healthy adults” (Antimicrob Agents Chemother, 2008).

What was measured:
Homo sapiens [1] = test: Apparent oral clearance in human assessed as VP 44469 at 400 mg, po after 24 hrs; assay type: ADME, organism-based; conditions: in vivo
Method in brief: (§1)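 Crossover in healthy adults: single fasted oral 400 mg dose, alone or 1 h after oral ketoconazole 400 mg, with a 1-week washout. Plasma drawn predose through 24 h and assayed by LC-MS/MS. λz from log-linear terminal-phase regression; t1/2 = 0.693/λz; CL/F = dose/AUC0-∞; Vz/F = dose/(λz × AUC0-∞). Nominal times used.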

[2] = Tmax in human plasma at 400 mg, po administered with 400 mg ketoconazole after 7 days; assay type: ADME, organism-based
Method in brief: (§2)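 Fasted healthy adults got a single oral 400 mg dose, alone or 1 h after ketoconazole 400 mg orally, in crossover periods separated by 1 week. Blood taken predose and at 0.5, 1, 1.5, 2, 3, 4, 6, 8, 12, 16, 24 h; analytes measured by validated LC-MS/MS. Cmax and tmax read from the profiles; tmax ranks compared by ANOVA.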

Homo sapiens [3] = test: Toxicity in human assessed as adverse event at 400 mg, po administered with 400 mg ketoconazole after 7 days; assay type: organism-based; conditions: in vivo, 168 h
Method in brief: (§3)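 Healthy volunteers (20 enrolled) given single oral 400 mg doses, with or without oral ketoconazole 400 mg 1 h before, in crossover with a 1-week washout. The investigator recorded all adverse events, grading severity and drug relatedness. Clinical labs ran the day before and after dosing, ECGs predose and at 2 and 4 h, and liver tests at the day-15 follow-up.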

Homo sapiens [4] = test: AUC (0 to infinity) in human assessed as VP 44469 at 400 mg, po administered with 400 mg ketoconazole after 7 days; assay type: ADME, organism-based, Plasma; set-up: dose 400 mg, route oral, time infinity; conditions: in vivo, 168 h
Method in brief: (§4)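 Healthy adults (n = 20) in a two-sequence crossover with a 1-week washout. Single oral 400 mg dose after overnight fast, 4 h post-dose fast; ketoconazole 400 mg oral given 1 h before in the combination period. Plasma sampled predose and 0.5–24 h; validated LC-MS/MS after solid-phase extraction (5–1,000 ng/ml). AUC0-t by log-linear trapezoidal method; AUC0-∞ = AUC0-t + Clast/λz.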

Homo sapiens [5] = test: AUC (0 to infinity) in human assessed as VP 44469 at 400 mg, po after 24 hrs; assay type: ADME, organism-based, Plasma; set-up: dose 400 mg, time infinity, route oral; conditions: in vivo; method in brief: as §4
[6] = Cmax in human plasma at 400 mg, po after 24 hrs; assay type: ADME, organism-based; set-up: dose 400 mg, route oral; method in brief: as §2
[7] = Terminal elimination half-life in human at 400 mg, po administered with 400 mg ketoconazole after 7 days; assay type: ADME, organism-based; conditions: in vivo; method in brief: as §1
Homo sapiens [8] = test: Terminal elimination half-life in human assessed as VP 44469 at 400 mg, po after 24 hrs; assay type: ADME, organism-based; conditions: in vivo; method in brief: as §1
[9] = Volume of distribution with respect to oral bioavailability in human at 400 mg, po after 24 hrs; assay type: ADME, organism-based; conditions: in vivo, read-out: Vss/F; method in brief: as §1
[10] = Volume of distribution with respect to oral bioavailability in human at 400 mg, po administered with 400 mg ketoconazole after 7 days; assay type: ADME, organism-based; conditions: in vivo, read-out: Vss/F; method in brief: as §1
[11] = AUC (0 to t) in human at 400 mg, po administered with 400 mg ketoconazole after 7 days; assay type: ADME, organism-based; conditions: plasma; method in brief: as §4
Homo sapiens [12] = test: Drug excretion in human assessed as VP 44469 at 400 mg, po after 24 hrs; assay type: ADME, organism-based; conditions: in vivo
Method in brief: (§5)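 24-h urine collected from the first void after the oral 400 mg dose, given alone or 1 h after ketoconazole 400 mg, in a crossover of healthy adults. Amount excreted (Ae) measured by LC-MS/MS after solid-phase extraction. Renal clearance = Ae/AUC0-24 from plasma sampled over 24 h.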

Homo sapiens [13] = test: Volume of distribution with respect to oral bioavailability in human assessed as VP 44469 at 400 mg, po administered with 400 mg ketoconazole after 7 days; assay type: ADME, organism-based; conditions: in vivo, 168 h; method in brief: as §1
Homo sapiens [14] = test: AUC (0 to t) in human assessed as VP 44469 at 400 mg, po administered with 400 mg ketoconazole after 7 days; assay type: ADME, organism-based, Plasma; conditions: in vivo, 168 h; method in brief: as §4
Homo sapiens [15] = test: Renal clearance in human assessed as VP 44469 at 400 mg, po administered with 400 mg ketoconazole […]; assay type: ADME, organism-based, Kidney; conditions: in vivo
Homo sapiens [16] = test: Tmax in human plasma assessed as VP 44469 at 400 mg, po after 24 hrs; assay type: ADME, organism-based; conditions: in vivo; method in brief: as §2
Homo sapiens [17] = test: Drug excretion in human assessed as VP 44469 at 400 mg, po administered with 400 mg ketoconazole […]; assay type: ADME, organism-based; conditions: in vivo
[18] = Tmax in human plasma at 400 mg, po after 24 hrs; assay type: ADME, organism-based; method in brief: as §2
Homo sapiens [19] = test: Cmax in human plasma assessed as VP 44469 at 400 mg, po administered with 400 mg ketoconazole after 7 days; assay type: ADME, organism-based; set-up: dose 400 mg, route oral; conditions: in vivo, 168 h; method in brief: as §2
[20] = Renal clearance in human at 400 mg, po administered with 400 mg ketoconazole after 7 days; assay type: ADME, organism-based, Kidney; conditions: in vivo; method in brief: as §5
[21] = Terminal elimination half-life in human at 400 mg, po after 24 hrs; assay type: ADME, organism-based; conditions: in vivo; method in brief: as §1
[22] = Apparent oral clearance in human at 400 mg, po administered with 400 mg ketoconazole after 7 days; assay type: ADME, organism-based; conditions: in vivo; method in brief: as §1
[23] = AUC (0 to t) in human at 400 mg, po after 24 hrs; assay type: ADME, organism-based; set-up: time < 24 hr, dose 400 mg, route oral; conditions: plasma; method in brief: as §4
[24] = Apparent oral clearance in human at 400 mg, po after 24 hrs; assay type: ADME, organism-based; conditions: in vivo; method in brief: as §1
Homo sapiens [25] = test: Toxicity in human assessed as dysgeusia at 400 mg, po after 24 hrs; assay type: organism-based; conditions: in vivo; method in brief: as §3
Homo sapiens [26] = test: Toxicity in human assessed as dysgeusia at 400 mg, po administered with 400 mg ketoconazole after 7 days; assay type: organism-based; conditions: in vivo, 168 h; method in brief: as §3
Homo sapiens [27] = test: AUC (0 to t) in human assessed as VP 44469 at 400 mg, po after 24 hrs; assay type: ADME, organism-based, Plasma; set-up: dose 400 mg, time < 24 hr, route oral; conditions: in vivo; method in brief: as §4
Homo sapiens [28] = test: Drug excretion in human at 400 mg, po administered with 400 mg ketoconazole […]; assay type: ADME, organism-based; conditions: in vivo; method in brief: as §5
[29] = AUC (0 to infinity) in human at 400 mg, po after 24 hrs; assay type: ADME, organism-based; set-up: dose 400 mg, route oral, time infinity; conditions: plasma; method in brief: as §4
Homo sapiens [30] = test: Apparent oral clearance in human assessed as VP 44469 at 400 mg, po administered with 400 mg ketoconazole after 7 days; assay type: ADME, organism-based; conditions: in vivo, 168 h; method in brief: as §1
Homo sapiens [31] = test: Toxicity in human assessed as headache at 400 mg, po administered with 400 mg ketoconazole after 7 days; assay type: organism-based; conditions: in vivo, 168 h; method in brief: as §3
Homo sapiens [32] = test: Toxicity in human assessed as adverse event at 400 mg, po after 24 hrs; assay type: organism-based; conditions: in vivo; method in brief: as §3
Homo sapiens [33] = test: Renal clearance in human assessed as VP 44469 at 400 mg, po after 24 hrs; assay type: ADME, organism-based, Kidney; conditions: in vivo; method in brief: as §5
[34] = AUC (0 to infinity) in human at 400 mg, po administered with 400 mg ketoconazole after 7 days; assay type: ADME, organism-based; set-up: dose 400 mg, time infinity, route oral; conditions: plasma; method in brief: as §4
Homo sapiens [35] = test: Drug excretion in human at 400 mg, po after 24 hrs; assay type: ADME, organism-based; conditions: in vivo; method in brief: as §5
Homo sapiens [36] = test: Tmax in human plasma assessed as VP 44469 at 400 mg, po administered with 400 mg ketoconazole after 7 days; assay type: ADME, organism-based; conditions: in vivo, 168 h; method in brief: as §2
Homo sapiens [37] = test: Volume of distribution with respect to oral bioavailability in human assessed as VP 44469 at 400 mg, po after 24 hrs; assay type: ADME, organism-based; conditions: in vivo; method in brief: as §1
Homo sapiens [38] = test: Cmax in human plasma assessed as VP 44469 at 400 mg, po after 24 hrs; assay type: ADME, organism-based; set-up: dose 400 mg, route oral; conditions: in vivo; method in brief: as §2
[39] = Cmax in human plasma at 400 mg, po administered with 400 mg ketoconazole after 7 days; assay type: ADME, organism-based; set-up: dose 400 mg, route oral; method in brief: as §2
Homo sapiens [40] = test: Terminal elimination half-life in human assessed as VP 44469 at 400 mg, po administered with 400 mg ketoconazole after 7 days; assay type: ADME, organism-based; conditions: in vivo, 168 h; method in brief: as §1

CC(C)Nc1nc2cc(Cl)c(Cl)cc2n1[C@H]1O[C@@H](CO)[C@H](O)[C@@H]1O [MARIBAVIR]
CL/F (Homo sapiens [1]): 23.8 L/h | Tmax [2]: 1.9 h | Activity (Homo sapiens [3]): 45% | AUC (Homo sapiens [4]): 20.5 µg·h/mL | AUC (Homo sapiens [5]): 17.4 µg·h/mL | Cmax [6]: 19800 ng/mL | half-life [7]: 6.88 h | t1/2 (Homo sapiens [8]): 6.83 h | Vd/F [9]: 27.5 L | Vd/F [10]: 21.6 L | AUC(0-t) at 168 h [11]: 173 µg·h/mL | Activity (Homo sapiens [12]): 110 mg | Vz/F (Homo sapiens [13]): 342 L | AUC (Homo sapiens [14]): 14.7 µg·h/mL | CL_renal (Homo sapiens [15]): 6876 mL/h | Tmax (Homo sapiens [16]): 2.5 h | Activity (Homo sapiens [17]): 95 mg | Tmax [18]: 1.7 h | Cmax (Homo sapiens [19]): 1000 ng/mL | CL renal at 168 h [20]: 0.953 mL/min | half-life [21]: 5.73 h | CL/F [22]: 38.7 mL/min | AUC(0-t) at 24 h [23]: 119 µg·h/mL | CL/F [24]: 59.3 mL/min | Activity (Homo sapiens [25]): 47% | Activity (Homo sapiens [26]): 35% | AUC (Homo sapiens [27]): 15.6 µg·h/mL | Activity (Homo sapiens [28]): 9.86 mg | AUC(0-inf) [29]: 126 µg·h/mL | CL/F (Homo sapiens [30]): 21.1 L/h | Activity (Homo sapiens [31]): 10% | Activity (Homo sapiens [32]): 47% | CL_renal (Homo sapiens [33]): 7637 mL/h | AUC(0-inf) [34]: 194 µg·h/mL | Activity (Homo sapiens [35]): 4.12 mg | Tmax (Homo sapiens [36]): 5.5 h | Vss/F (Homo sapiens [37]): 235 L | Cmax (Homo sapiens [38]): 1600 ng/mL | Cmax [39]: 21800 ng/mL | t1/2 (Homo sapiens [40]): 11.8 h
